Reference: ChEMBL document CHEMBL4033794, “Discovery of Trifluoromethyl Glycol Carbamates as Potent and Selective Covalent Monoacylglycerol Lipase (MAGL) Inhibitors for Treatment of Neuroinflammation” (J Med Chem, 2018)
Values after ≈ are worked out from the molar mass of the structure shown. Active and inactive are the calls of the source. No cut-off for these calls is given here.

How the values were obtained:
[1] = Volume of distribution in Beagle dog at 1 mg/kg, iv administered via cephalic vein measured up to 24 hrs post dose by HPLC-MS/MS analysis; assay type: ADME, organism-based, Canis lupus familiaris; conditions: in vivo
In short: (§1)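 Fasted male beagles (n = 2), fed ~4 h post-dose, given 1 mg/kg IV bolus via cephalic vein in 3% DMA/10% Solutol HS15/10% Miglyol/77% of 20% SBECD, 0.5 mL/kg. Jugular blood pre-dose and 0.083–24 h; plasma HPLC-MS/MS; non-compartmental analysis.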

[2] = Volume of distribution in non-human primate at 1 mg/kg, iv administered via cephalic vein measured up to 24 hrs post dose by HPLC-MS/MS analysis; assay type: ADME, organism-based, Macaca mulatta; conditions: rhesus monkey, in vivo
In short: (§2)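 Fasted male non-human primates (n = 2), fed ~1 h post-dose; 1 mg/kg IV bolus via saphenous or cephalic vein in 3% DMA/10% Solutol HS15/10% Miglyol/77% of 20% SBECD, 0.5 mL/kg. Femoral blood pre-dose and 0.083–24 h; plasma HPLC-MS/MS; non-compartmental analysis.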

[3] = Plasma clearance in Beagle dog at 1 mg/kg, iv administered via cephalic vein measured up to 24 hrs post dose by HPLC-MS/MS analysis; assay type: ADME, organism-based, Canis lupus familiaris; in short: as §1
[4] = Half life in non-human primate at 1 mg/kg, iv administered via cephalic vein measured up to 24 hrs post dose by HPLC-MS/MS analysis; assay type: ADME, organism-based, Macaca mulatta; conditions: rhesus monkey, in vivo; in short: as §2
CYP1A2 = molecular target: T1, CYP1A2 (Homo sapiens, UniProt P05177); test: Inhibition of CYP1A2 (unknown origin) at 3 uM; assay type: ADME
T1 sequence (P05177 whole entry): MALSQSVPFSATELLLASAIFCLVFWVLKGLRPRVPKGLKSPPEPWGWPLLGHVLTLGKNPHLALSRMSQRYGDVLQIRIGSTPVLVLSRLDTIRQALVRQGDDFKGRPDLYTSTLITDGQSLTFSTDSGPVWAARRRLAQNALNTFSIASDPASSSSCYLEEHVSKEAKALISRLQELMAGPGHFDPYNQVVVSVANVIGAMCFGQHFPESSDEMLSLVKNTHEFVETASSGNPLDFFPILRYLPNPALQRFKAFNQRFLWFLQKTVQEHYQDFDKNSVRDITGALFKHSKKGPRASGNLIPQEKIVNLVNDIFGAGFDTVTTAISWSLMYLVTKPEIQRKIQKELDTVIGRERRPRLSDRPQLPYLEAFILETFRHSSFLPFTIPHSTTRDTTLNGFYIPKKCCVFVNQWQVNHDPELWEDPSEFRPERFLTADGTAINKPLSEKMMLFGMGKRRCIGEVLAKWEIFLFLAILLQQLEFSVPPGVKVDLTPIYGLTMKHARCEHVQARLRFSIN
In short: (§3)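 Competitive inhibition screen of CYP3A4, 2D6, 2C9, 2C8 and 1A2 using isoform-relevant probe substrates, compound at 3 μM.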

[5] = Ratio of AUClast in C57BL6J mouse brain to plasma at 1 mg/kg, sc measured up to 24 hrs post dose by HPLC-MS/MS analysis; conditions: brain and plasma
[6] = Cmax in C57BL6J mouse brain at 1 mg/kg, sc up to 24 hrs post dose; assay type: ADME, organism-based; set-up: dose 1 mg/kg, route subcutaneous
[7] = Drug metabolism in human hepatocytes assessed as glucuronide conjugate formation; assay type: ADME, cell-based, Hepatocyte
CYP2D6 = CYP2D6 (Homo sapiens, UniProt P10635); test: Inhibition of CYP2D6 (unknown origin) at 3 uM; assay type: ADME; in short: as §3
[8] = Half life in Wistar Hannover rat at 1 mg/kg, iv administered as bolus dose via jugular vein cannula measured up to 24 hrs post dose by HPLC-MS/MS analysis; assay type: ADME, organism-based; conditions: in vivo
In short: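 Rats (n = 2) given 1 mg/kg IV bolus via jugular vein cannula, solution in 3% DMA/10% Solutol HS15/10% Miglyol/77% of 20% SBECD in water, 1 mL/kg. Carotid cannula blood pre-dose and 0.083–24 h; plasma by HPLC-MS/MS; non-compartmental analysis.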

CYP2C8 = molecular target: T2, CYP2C8 (Homo sapiens, UniProt P10632); test: Inhibition of CYP2C8 (unknown origin) at 3 uM; assay type: ADME; in short: as §3
T2 sequence (P10632 whole entry): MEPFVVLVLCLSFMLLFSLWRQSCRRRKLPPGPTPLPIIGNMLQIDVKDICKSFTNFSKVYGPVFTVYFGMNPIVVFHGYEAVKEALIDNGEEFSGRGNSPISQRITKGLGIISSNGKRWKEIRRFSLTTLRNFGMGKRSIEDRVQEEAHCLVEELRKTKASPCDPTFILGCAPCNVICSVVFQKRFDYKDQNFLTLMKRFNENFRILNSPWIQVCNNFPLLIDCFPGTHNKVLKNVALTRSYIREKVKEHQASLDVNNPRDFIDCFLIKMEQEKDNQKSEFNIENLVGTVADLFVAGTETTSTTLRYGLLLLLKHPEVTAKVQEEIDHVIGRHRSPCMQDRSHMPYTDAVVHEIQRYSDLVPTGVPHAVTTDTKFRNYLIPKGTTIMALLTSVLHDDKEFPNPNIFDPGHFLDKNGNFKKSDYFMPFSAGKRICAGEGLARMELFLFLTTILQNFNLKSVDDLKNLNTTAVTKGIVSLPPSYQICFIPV

Mus musculus = organism: Mus musculus; conditions: C57BL6J, 1 mg/kg
[9] = Thermodynamic solubility of the compound at pH 6.5 after 24 hrs; assay type: physicochemical; conditions: buffer, read-out: Therm_solubility
[10] = Lipophilicity, log D of the compound by HPLC analysis; assay type: physicochemical
In short: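 LogD determined by an HPLC-based (eLogD) method.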

Sequence of CYP2D6 (P10635 whole entry): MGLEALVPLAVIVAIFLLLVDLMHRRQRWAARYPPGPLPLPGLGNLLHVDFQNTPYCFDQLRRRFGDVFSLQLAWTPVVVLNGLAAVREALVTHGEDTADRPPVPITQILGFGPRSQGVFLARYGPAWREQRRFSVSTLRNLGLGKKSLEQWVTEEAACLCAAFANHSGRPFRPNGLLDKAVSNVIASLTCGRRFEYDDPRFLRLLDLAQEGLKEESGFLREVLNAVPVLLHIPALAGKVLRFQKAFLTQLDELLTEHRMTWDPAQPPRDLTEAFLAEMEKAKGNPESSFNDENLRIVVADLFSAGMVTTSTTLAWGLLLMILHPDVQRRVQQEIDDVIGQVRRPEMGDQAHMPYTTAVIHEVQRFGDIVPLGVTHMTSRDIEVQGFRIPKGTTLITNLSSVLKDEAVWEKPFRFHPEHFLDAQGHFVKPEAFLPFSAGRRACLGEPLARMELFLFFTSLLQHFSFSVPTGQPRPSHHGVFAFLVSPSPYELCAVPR

Vd [1]: 1.6 L/kg | Vd [2]: 1.5 L/kg | clearance [3]: 21 mL/min/kg | half-life [4]: 102 min | inhibition at 3 µM (CYP1A2): < 10% | Kp at 24 h [5]: 2.4 | Cmax [6]: > 1000 nM | Drug metabolism [7]: Metabolite_Detected | inhibition at 3 µM (CYP2D6): < 10% | half-life [8]: 78 min | inhibition at 3 µM (CYP2C8): < 10% | solubility thermodynamic at 24 h [9]: 25 µM (≈ 9.98 µg/mL) | logD [10]: 3.8
Structure (SMILES): O=C(O[C@H](CO)C(F)(F)F)N1C[C@@H]2[C@H](C1)[C@H]2c1ccn(-c2ccc(F)cc2)n1
inhibition (Mus musculus): Active
